Drawing on ChEMBL document CHEMBL1122638, “8-Methoxypsoralen-nucleic acid photoreaction. Effect of methyl substitution on pyrone vs. furan photoaddition” (J Med Chem, 1984), this text covers Radioactivity for four molecules.

Common to all, as to type: functional
Experiment [1] is described as follows: Furan monoadduct and diadduct distribution (products resulting from photoaddition with the nucleic acid poly (dA-dT)) after 10 min irradiation at 360 nm. In short, it runs like this: (§1)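 Alternating poly(dA-dT)·poly(dA-dT), 1 mg (1.5 µmol base pairs) in 1 mL 10 mM Tris pH 7.2, with 0.3 µmol tritiated psoralen added in 95% EtOH. Irradiated 10 min at 10 °C. Polymer ethanol-reprecipitated, then digested sequentially with DNase II (pH 5, 37 °C), phosphodiesterase II (pH 7) and alkaline phosphatase (pH 7.8-8.0). Adducts resolved by reverse-phase HPLC (water-methanol gradient, pH 2.2 phosphate), with A254 and ³H scintillation counting.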

Experiment [2] in a line: Pyrone monoadduct distribution (product resulting from photoaddition with the nucleic acid poly (dA-dT)) after 10 min irradiation at 360 nm. The procedure, abridged:
as §1

Experiment [3] can be described thus: Total radioactivity after 10 min irradiation at 360 nm. In short, it runs like this: as §1
A short description of experiment [4]: Total radioactivity (pyrone monoadduct, furan monoadduct and diadduct resulting from photoaddition with the nucleic acid poly (dA-dT)) after 10 min irradiation at 360 nm. In short, it runs like this: as §1

SMILES strings stand for the structures.

As for `COc1c2oc(C)cc2cc2ccc(=O)oc12`, the Radioactivity in experiment [1] is 73%; in experiment [2], 17%; in experiment [3], 90%.
As for `COc1c2occc2cc2ccc(=O)oc12`, the Radioactivity turned out to be 75% in experiment [1], 94% in experiment [4] and 19% in experiment [2].
As for `COc1c2oc(C)cc2cc2c(C)cc(=O)oc12`, the Radioactivity in experiment [1] came out at 94%; in experiment [2], 2%; in experiment [3], 96%.
For `COc1c2occc2cc2c(C)cc(=O)oc12`, the results for the Radioactivity in experiment [1], in experiment [2] and in experiment [3] were 94%, 2% and 96%, respectively.
